Data: article PMC3607822 (The Journal of General Physiology, 2013)

How the values were obtained:
[1] = target: T1, CNGA3 C7K/R-A (K624A, K629A, R643A, R646A, K657A, K659A, R661A) channels (Homo sapiens, UniProt Q16281, K624A/K629A/K657A/K659A/R643A/R646A/R661A); assay: Inside-out patch clamp, CNGA3 C7K/R-A; type: biochemical
T1 sequence (Q16281 1-694 K624A/K629A/R643A/R646A/K657A/K659A/R661A): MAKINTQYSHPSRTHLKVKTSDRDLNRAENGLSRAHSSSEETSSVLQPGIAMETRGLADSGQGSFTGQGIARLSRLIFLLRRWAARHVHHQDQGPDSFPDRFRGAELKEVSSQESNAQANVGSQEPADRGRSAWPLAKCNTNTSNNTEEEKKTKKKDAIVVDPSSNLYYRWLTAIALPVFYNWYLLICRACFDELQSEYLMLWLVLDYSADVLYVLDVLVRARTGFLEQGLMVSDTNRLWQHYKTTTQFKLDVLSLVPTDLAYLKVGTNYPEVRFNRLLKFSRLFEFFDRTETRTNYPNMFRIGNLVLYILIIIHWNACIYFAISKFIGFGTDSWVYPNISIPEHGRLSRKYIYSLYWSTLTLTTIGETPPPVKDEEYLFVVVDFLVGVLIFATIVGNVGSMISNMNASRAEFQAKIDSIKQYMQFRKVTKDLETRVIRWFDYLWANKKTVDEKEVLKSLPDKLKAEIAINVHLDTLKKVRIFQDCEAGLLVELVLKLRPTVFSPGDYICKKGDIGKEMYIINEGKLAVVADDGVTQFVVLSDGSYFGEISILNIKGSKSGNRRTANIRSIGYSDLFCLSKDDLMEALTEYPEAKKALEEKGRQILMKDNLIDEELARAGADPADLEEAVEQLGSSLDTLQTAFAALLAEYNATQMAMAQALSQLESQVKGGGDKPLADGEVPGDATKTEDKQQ

[2] = target: T2, A3-N7R-A,RR-QQ+B3 channels (Homo sapiens, UniProt Q16281+Q9NQW8, R101A/R103A/R643Q/R646Q/R72A/R75A/R81A/R82A/R86A); assay: Inside-out patch clamp, A3-N7R-A,RR-QQ+B3; type: biochemical
T2 sequence (Q16281 1-694 R72A/R75A/R81A/R82A/R86A/R101A/R103A/R643Q/R646Q): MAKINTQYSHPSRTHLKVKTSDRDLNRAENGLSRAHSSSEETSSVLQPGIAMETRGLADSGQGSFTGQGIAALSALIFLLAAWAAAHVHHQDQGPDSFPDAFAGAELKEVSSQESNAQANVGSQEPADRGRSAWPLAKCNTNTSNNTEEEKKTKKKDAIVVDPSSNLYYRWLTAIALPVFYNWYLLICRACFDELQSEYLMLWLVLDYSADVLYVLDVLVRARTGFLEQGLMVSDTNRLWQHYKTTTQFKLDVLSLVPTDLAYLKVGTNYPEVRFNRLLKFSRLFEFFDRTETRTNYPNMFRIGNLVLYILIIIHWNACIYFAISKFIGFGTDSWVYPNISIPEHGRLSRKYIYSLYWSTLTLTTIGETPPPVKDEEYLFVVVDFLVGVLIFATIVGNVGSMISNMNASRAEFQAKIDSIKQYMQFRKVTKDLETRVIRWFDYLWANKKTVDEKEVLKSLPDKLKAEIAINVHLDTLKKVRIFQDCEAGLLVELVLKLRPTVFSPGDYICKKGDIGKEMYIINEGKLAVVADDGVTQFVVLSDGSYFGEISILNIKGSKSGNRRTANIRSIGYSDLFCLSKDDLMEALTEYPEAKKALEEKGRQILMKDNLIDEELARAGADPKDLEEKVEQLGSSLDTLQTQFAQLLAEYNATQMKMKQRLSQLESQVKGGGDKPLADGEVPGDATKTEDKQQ
T2 sequence (Q9NQW8 1-809): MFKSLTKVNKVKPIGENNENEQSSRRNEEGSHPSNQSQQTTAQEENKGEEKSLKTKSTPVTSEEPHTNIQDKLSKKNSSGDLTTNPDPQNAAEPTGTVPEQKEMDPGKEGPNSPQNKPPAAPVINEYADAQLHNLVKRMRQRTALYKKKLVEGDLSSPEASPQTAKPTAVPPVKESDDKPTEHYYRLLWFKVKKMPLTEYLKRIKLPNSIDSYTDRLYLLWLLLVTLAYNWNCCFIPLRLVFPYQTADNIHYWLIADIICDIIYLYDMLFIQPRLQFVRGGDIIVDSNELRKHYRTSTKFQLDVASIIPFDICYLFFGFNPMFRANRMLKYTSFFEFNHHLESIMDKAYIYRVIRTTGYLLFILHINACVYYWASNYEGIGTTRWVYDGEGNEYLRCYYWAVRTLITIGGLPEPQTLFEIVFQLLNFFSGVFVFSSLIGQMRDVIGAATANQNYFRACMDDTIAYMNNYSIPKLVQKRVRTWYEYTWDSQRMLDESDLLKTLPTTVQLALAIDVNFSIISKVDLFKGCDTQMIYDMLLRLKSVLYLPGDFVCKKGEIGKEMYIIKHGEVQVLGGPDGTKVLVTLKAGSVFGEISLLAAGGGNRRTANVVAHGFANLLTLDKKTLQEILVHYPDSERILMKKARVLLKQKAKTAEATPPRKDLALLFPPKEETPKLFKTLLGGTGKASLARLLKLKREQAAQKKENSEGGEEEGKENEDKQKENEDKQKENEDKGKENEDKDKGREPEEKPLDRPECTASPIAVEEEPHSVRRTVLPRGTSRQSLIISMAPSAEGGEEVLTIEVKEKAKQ
In short: (§1)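 Subunit cRNAs (~20 ng, B in excess over A) injected into stage IV Xenopus oocytes; inside-out patches 2–7 d later, 20–22°C, symmetric 130 mM NaCl, 0.2 mM EDTA, 3 mM Hepes pH 7.2. Heteromer formation checked by 25 µM l-cis-diltiazem with 1 mM cGMP. diC8 phosphoinositides applied intracellularly in phosphatase-inhibitor cocktail. cGMP dose–response at +80 mV, leak-subtracted, Hill fit before/after for K1/2; mean ± SEM.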

A2ΔN+B3 channels = A2ΔN+B3 channels (UniProt Q00195+Q9NQW8, DEL61-90); assay: Inside-out patch clamp, A2ΔN+B3; type: biochemical, rat, human; details: 1 µM PIP3
In short: as §1

[3] = target: wild-type CNGA2 with CNGB3 channels (UniProt Q00195+Q9NQW8); assay: Inside-out patch clamp, CNGA2 with CNGB3; type: biochemical, rat, human; details: 1 µM PIP3
In short: as §1

[4] = target: CNGA3 with CNGB1 channels (Homo sapiens, UniProt Q14028+Q16281); assay: Inside-out patch clamp, CNGA3 with CNGB1; type: biochemical; details: 1 µM PIP3
In short: as §1

Sequence of CNGA3 with CNGB1 channels (Q16281 whole entry): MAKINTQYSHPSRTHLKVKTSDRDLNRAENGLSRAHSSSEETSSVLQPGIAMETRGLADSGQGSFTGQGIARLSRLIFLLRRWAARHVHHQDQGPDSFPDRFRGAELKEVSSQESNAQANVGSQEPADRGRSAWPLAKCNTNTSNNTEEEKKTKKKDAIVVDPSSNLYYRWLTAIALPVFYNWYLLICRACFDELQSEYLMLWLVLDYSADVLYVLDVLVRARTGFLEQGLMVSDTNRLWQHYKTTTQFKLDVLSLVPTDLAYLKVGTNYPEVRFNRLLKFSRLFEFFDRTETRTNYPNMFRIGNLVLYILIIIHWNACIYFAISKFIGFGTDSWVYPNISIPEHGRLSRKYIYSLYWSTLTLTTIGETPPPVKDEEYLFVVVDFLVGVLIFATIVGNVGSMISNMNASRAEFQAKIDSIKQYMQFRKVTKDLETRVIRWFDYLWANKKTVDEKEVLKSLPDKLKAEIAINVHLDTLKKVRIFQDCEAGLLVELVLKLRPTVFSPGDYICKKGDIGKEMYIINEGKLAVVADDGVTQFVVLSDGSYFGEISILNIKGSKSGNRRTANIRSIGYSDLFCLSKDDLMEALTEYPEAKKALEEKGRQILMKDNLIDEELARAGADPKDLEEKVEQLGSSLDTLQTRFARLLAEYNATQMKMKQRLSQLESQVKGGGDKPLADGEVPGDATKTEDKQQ
Sequence of CNGA3 with CNGB1 channels (Q14028 whole entry): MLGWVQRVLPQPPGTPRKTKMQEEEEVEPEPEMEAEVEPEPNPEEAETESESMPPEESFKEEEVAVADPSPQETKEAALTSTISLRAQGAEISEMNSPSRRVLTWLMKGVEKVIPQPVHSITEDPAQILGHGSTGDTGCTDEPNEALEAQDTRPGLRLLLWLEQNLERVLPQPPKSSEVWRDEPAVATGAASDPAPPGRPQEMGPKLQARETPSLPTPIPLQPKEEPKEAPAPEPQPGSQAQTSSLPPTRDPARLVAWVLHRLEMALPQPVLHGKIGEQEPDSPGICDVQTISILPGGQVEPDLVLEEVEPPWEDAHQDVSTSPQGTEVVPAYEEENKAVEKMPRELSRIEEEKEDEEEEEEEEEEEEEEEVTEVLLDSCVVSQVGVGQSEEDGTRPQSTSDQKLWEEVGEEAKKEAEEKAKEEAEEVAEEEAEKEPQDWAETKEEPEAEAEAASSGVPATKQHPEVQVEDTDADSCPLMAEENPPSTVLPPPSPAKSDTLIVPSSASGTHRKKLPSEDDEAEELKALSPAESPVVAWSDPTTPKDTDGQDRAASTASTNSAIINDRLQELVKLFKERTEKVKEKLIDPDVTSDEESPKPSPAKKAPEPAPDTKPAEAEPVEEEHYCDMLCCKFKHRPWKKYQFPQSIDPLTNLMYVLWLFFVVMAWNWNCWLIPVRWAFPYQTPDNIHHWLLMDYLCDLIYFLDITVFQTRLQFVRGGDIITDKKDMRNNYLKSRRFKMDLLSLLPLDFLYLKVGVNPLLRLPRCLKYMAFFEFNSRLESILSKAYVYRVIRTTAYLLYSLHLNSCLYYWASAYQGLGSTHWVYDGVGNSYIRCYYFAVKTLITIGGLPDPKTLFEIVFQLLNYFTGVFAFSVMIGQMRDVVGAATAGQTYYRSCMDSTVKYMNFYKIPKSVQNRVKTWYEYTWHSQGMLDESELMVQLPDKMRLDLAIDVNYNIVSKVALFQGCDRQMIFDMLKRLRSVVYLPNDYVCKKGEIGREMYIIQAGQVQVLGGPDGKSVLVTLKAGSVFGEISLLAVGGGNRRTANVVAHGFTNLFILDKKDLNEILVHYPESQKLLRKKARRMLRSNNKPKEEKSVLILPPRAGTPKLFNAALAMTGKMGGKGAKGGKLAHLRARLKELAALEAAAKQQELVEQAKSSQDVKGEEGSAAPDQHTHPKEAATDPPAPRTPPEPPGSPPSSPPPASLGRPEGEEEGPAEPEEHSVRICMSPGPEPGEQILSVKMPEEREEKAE

Row | Compound | Hill coefficient ([1]; cGMP activation) | EC50 ([1]; read-out: K1/2 cGMP, +80 mV, no PIPn) | Po max cGMP ([1]; saturating cGMP) | regulation of apparent cGMP affinity ([2]; 10 µM PIP2 or 1 µM PIP3) | percent change in K1/2 cGMP caused by PIP3 ([2]; 10 µM PIP3) | regulation of K1/2 cGMP by PIP3 (A2ΔN+B3 channels) | regulation of K1/2 cGMP by PIP3 [3] | regulation of K1/2 cGMP by PIP3 [4]
1 | Nc1nc2c(ncn2[C@@H]2O[C@@H]3COP(=O)(O)O[C@H]3[C@H]2O)c(=O)[nH]1 [cGMP, cyclic guanosine monophosphate] | 2.00 ± 0.00 (6) | 9.37 ± 0.29 µM | 0.92 ± 0.01 (4) |  |  |  |  | 
2 | phosphatidylinositol (3,4,5)-trisphosphate [PIP3] |  |  |  | insensitive to regulation | 2 ± 8% | insensitive to regulation by PIP3 | PIP3-sensitive | PIP3-sensitive
